From ChEMBL document CHEMBL1649585, “Role of the Mycobacterium tuberculosis P55 efflux pump in intrinsic drug resistance, oxidative stress responses, and growth” (2009)
Converted amounts (≈) assume the structure as drawn. The source made the active and inactive calls. The rule behind the calls is not given here. Where a SMILES comes first, the peptide text is derived from it. Bridges are numbered along the chain shown (N, C = ends). [ ]: non-standard residue; d: D form. The star is where a group is joined. Ileψ(thiazoline)Cys = CC[C@H](C)[C@H](N)C1=N[C@H](C(=O)*)CS1; dOrn = NCCC[C@@H](N)C(=O)O

Key:
[1] = test system: Mycobacterium tuberculosis variant bovis BCG; assay: Antimicrobial activity against Mycobacterium bovis BCG KOP55 harboring inactivated p55 gene by resazurine microtiter assay; format: functional; details: KOP55, Urine
How it was run: (§1)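 Resazurin microdilution in liquid medium: serial twofold compound dilutions, plates incubated 8 days at 37°C, then 2 more days after adding resazurin. MIC read from the indicator. Run in triplicate and repeated at least three times.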

[2] = test system: Mycobacterium tuberculosis variant bovis BCG; assay: Antimicrobial activity against Mycobacterium bovis BCG KOP55 harboring pPAZ23 carrying p27-p55 operon by resazurine microtiter assay; format: functional; details: KOP55, Urine; how it was run: as §1
[3] = test system: Mycobacterium tuberculosis variant bovis BCG; assay: Antimicrobial activity against Mycobacterium bovis BCG KOP55 harboring inactivated p55 gene by resazurine microtiter assay in presence of 1 mg/liter CCCP; format: functional; details: KOP55, Urine
How it was run: (§2)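 Resazurin microdilution MIC (serial twofold dilutions, 8 days at 37°C plus 2 days after resazurin) run with a fixed subinhibitory level of efflux pump inhibitor (valinomycin, reserpine or CCCP) present throughout. Triplicate, repeated at least three times.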

[4] = test system: Mycobacterium tuberculosis variant bovis BCG; assay: Antimicrobial activity against Mycobacterium bovis BCG KOP55 harboring inactivated p55 gene by resazurine microtiter assay in presence of 0.1 mg/liter valinomycin; format: functional; details: KOP55, Urine; how it was run: as §2
[5] = test system: Mycobacterium tuberculosis variant bovis BCG; assay: Antimicrobial activity against Mycobacterium bovis BCG KOP55 harboring inactivated p55 gene by resazurine microtiter assay in presence of 0.5 mg/liter reserpine; format: functional; details: KOP55, Urine; how it was run: as §2
[6] = test system: Mycobacterium tuberculosis variant bovis BCG; assay: Antimicrobial activity against Mycobacterium bovis BCG KOP55 harboring pPAZ23 carrying p27-p55 operon by resazurine microtiter assay in presence of 0.1 mg/liter valinomycin; format: functional; details: KOP55, Urine; how it was run: as §2
[7] = test system: Mycobacterium tuberculosis variant bovis BCG; assay: Antimicrobial activity against Mycobacterium bovis BCG KOP55 harboring pPAZ23 carrying p27-p55 operon by resazurine microtiter assay in presence of 1 mg/liter CCCP; format: functional; details: KOP55, Urine; how it was run: as §2
[8] = test system: Mycobacterium tuberculosis variant bovis BCG; assay: Antimicrobial activity against Mycobacterium bovis BCG KOP55 harboring pPAZ23 carrying p27-p55 operon by resazurine microtiter assay in presence of 0.5 mg/liter reserpine; format: functional; details: KOP55, Urine; how it was run: as §2
[9] = test system: Mycobacterium tuberculosis variant bovis BCG; assay: Antimicrobial activity against Mycobacterium bovis BCG KOP55 harboring inactivated p55 gene by twofold dilution method; format: functional
How it was run: (§3)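 Agar MIC: log-phase cultures diluted to 10^5 cells/ml, 10 µl spotted onto Middlebrook 7H10 plates with serial twofold antibiotic dilutions. Visible growth scored after 21 days at 37°C. Triplicate, repeated at least three times.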

[10] = test system: Mycobacterium tuberculosis variant bovis BCG; assay: Antimicrobial activity against Mycobacterium bovis BCG P55 by resazurine microtiter assay; format: functional; details: P55, Urine; how it was run: as §1
[11] = test system: Mycobacterium tuberculosis variant bovis BCG; assay: Antimicrobial activity against Mycobacterium bovis BCG KOP55 harboring inactivated p55 gene at 0.125 umol after 14 days by disk diffusion method; format: functional
How it was run: (§4)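 Disc assay on Middlebrook 7H10 agar: lawn spread from a suspension of 10^6 cells/ml, discs carrying the redox compound placed on the lawn, halos recorded after 14 days at 37°C.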

[12] = test system: Mycobacterium tuberculosis variant bovis BCG; assay: Antimicrobial activity against Mycobacterium bovis BCG P55 at 0.125 umol after 14 days by disk diffusion method; format: functional; how it was run: as §4
[13] = test system: Mycobacterium tuberculosis variant bovis BCG; assay: Increase in intracellular redox potential in Mycobacterium bovis BCG KOP55 harboring pPAZ23 carrying p27-p55 operon assessed as increased accumulation of formazan at 64 mg/liter after 1 hr by MTT assay; format: functional
How it was run: (§5)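 MTT reduction as an index of intracellular redox potential: cultures at OD600 0.2 treated with drug or solvent for 1 h at 37°C in quadruplicate wells, MTT (2 mg/ml stock) added, 3 h further incubation. Formazan solubilised with 10% SDS, 30 min shaking, absorbance at 600 nm. Repeated at least three independent times.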

[14] = test system: Mycobacterium tuberculosis variant bovis BCG; assay: Increase in intracellular redox potential in Mycobacterium bovis BCG KOP55 harboring inactivated p55 gene assessed as increased accumulation of formazan at 64 mg/liter after 1 hr by MTT assay; format: functional; how it was run: as §5
[15] = test system: Mycobacterium tuberculosis variant bovis BCG; assay: Antimicrobial activity against Mycobacterium bovis BCG KOP55 harboring pPAZ23 carrying p27-p55 operon by twofold dilution method; format: functional; how it was run: as §3
[16] = test system: Mycobacterium tuberculosis variant bovis BCG; assay: Antimicrobial activity against Mycobacterium bovis BCG KOP55 harboring inactivated p55 gene at 5 umol after 14 days by disk diffusion method; format: functional; how it was run: as §4
[17] = test system: Mycobacterium tuberculosis variant bovis BCG; assay: Antimicrobial activity against Mycobacterium bovis BCG P55 at 5 umol after 14 days by disk diffusion method; format: functional; how it was run: as §4
[18] = test system: Mycobacterium tuberculosis variant bovis BCG; assay: Decrease in intracellular redox potential in Mycobacterium bovis BCG KOP55 harboring inactivated p55 gene assessed as decreased accumulation of formazan at 256 mg/liter after 1 hr by MTT assay; format: functional; set-up: scale not given: the % may be the effect or the level left; how it was run: as §5
[19] = test system: Mycobacterium tuberculosis variant bovis BCG; assay: Effect on intracellular redox potential in Mycobacterium bovis BCG KOP55 harboring pPAZ23 carrying p27-p55 operon assessed as accumulation of formazan at 256 mg/liter after 1 hr by MTT assay; format: functional, organism-based; how it was run: as §5
[20] = test system: Mycobacterium tuberculosis variant bovis BCG; assay: Decrease in intracellular redox potential in Mycobacterium bovis BCG KOP55 harboring inactivated p55 gene assessed as decreased accumulation of formazan at 5 mg/liter after 1 hr by MTT assay; format: functional; set-up: scale not given: the % may be the effect or the level left; how it was run: as §5
[21] = test system: Mycobacterium tuberculosis variant bovis BCG; assay: Effect on intracellular redox potential in Mycobacterium bovis BCG KOP55 harboring pPAZ23 carrying p27-p55 operon assessed as accumulation of formazan at 5 mg/liter after 1 hr by MTT assay; format: functional, organism-based; how it was run: as §5

O=[N+]([O-])c1cn2c(n1)OC[C@@H](OCc1ccc(OC(F)(F)F)cc1)C2 [PRETOMANID]
MIC [1]: 0.125 µg/mL
MIC [2]: 0.25 µg/mL (≈ 0.696 µM)

CO[C@@H]1[C@@H](OC(N)=O)[C@@H](O)[C@H](Oc2ccc3c(O)c(NC(=O)c4ccc(O)c(CC=C(C)C)c4)c(=O)oc3c2C)OC1(C)C [NOVOBIOCIN]
MIC [1]: 2 µg/mL
MIC [3]: 1 µg/mL
MIC [4]: 0.5 µg/mL
MIC [5]: 1 µg/mL
MIC [2]: 16 µg/mL (≈ 26.1 µM)
MIC [6]: 8 µg/mL
MIC [7]: 4 µg/mL
MIC [8]: 8 µg/mL

CN[C@H](CC(C)C)C(=O)N[C@H]1C(=O)N[C@@H](CC(N)=O)C(=O)N[C@H]2C(=O)N[C@H]3C(=O)N[C@H](C(=O)N[C@H](C(=O)O)c4cc(O)cc(O)c4-c4cc3ccc4O)[C@H](O)c3ccc(c(Cl)c3)Oc3cc2cc(c3O[C@@H]2O[C@H](CO)[C@@H](O)[C@H](O)[C@H]2O[C@H]2C[C@](C)(N)[C@H](O)[C@H](C)O2)Oc2ccc(cc2Cl)[C@H]1O [VANCOMYCIN]
MIC [1]: 0.25 µg/mL
MIC [3]: 0.25 µg/mL
MIC [2]: 4 µg/mL (≈ 2.76 µM)
MIC [6]: 4 µg/mL

CC(C)[C@@H]1NC(=O)[C@H](C)OC(=O)[C@@H](C(C)C)NC(=O)[C@@H](C(C)C)OC(=O)[C@H](C(C)C)NC(=O)[C@H](C)OC(=O)[C@@H](C(C)C)NC(=O)[C@@H](C(C)C)OC(=O)[C@H](C(C)C)NC(=O)[C@H](C)OC(=O)[C@@H](C(C)C)NC(=O)[C@@H](C(C)C)OC1=O [VALINOMYCIN]
MIC [1]: 0.2 µg/mL
MIC [2]: 0.4 µg/mL (≈ 0.36 µM)

CN(C)CCCN1c2ccccc2Sc2ccc(Cl)cc21 [CHLORPROMAZINE]
MIC [9]: 4 µg/mL (≈ 12.5 µM)

Cc1c(C)n2c(CBr)c(C)c(=O)n2c1=O [MONOBROMOBIMANE]
MIC [10]: 500 µM (≈ 136 µg/mL)
MIC [1]: 125 µM

COC(=O)[C@H]1[C@H]2C[C@@H]3c4[nH]c5cc(OC)ccc5c4CCN3C[C@H]2C[C@@H](OC(=O)c2cc(OC)c(OC)c(OC)c2)[C@@H]1OC [RESERPINE]
MIC [1]: 2 µg/mL
MIC [2]: 2 µg/mL (≈ 3.29 µM)

CO[C@H]1/C=C/O[C@@]2(C)Oc3c(C)c(O)c4c(O)c(c(/C=N/N5CCN(C)CC5)c(O)c4c3C2=O)NC(=O)/C(C)=C\C=C\[C@H](C)[C@H](O)[C@@H](C)[C@@H](O)[C@@H](C)[C@H](OC(C)=O)[C@@H]1C [RIFAMPIN]
MIC [1]: 0.0004 µg/mL
MIC [3]: 0.0002 µg/mL
MIC [4]: 0.0002 µg/mL
MIC [5]: 0.0004 µg/mL
MIC [2]: 0.0032 µg/mL (≈ 0.00389 µM)
MIC [6]: 0.0016 µg/mL
MIC [7]: 0.0008 µg/mL
MIC [8]: 0.0016 µg/mL

CC1=CC(=O)c2ccccc2C1=O [MENADIONE]
inhibition zone (IZ) [11]: 16 mm
inhibition zone (IZ) [12]: 20 mm
fold change (FC) [13]: 3.5
fold change (FC) [14]: 1.3

Clc1ccc(COC(Cn2ccnc2)c2ccc(Cl)cc2Cl)cc1 (configuration not stated) [ECONAZOLE]
MIC [9]: 1.6 µg/mL (≈ 4.19 µM)
MIC [15]: 6.4 µg/mL (≈ 16.8 µM)

CC[C@H](C)[C@H](N)C1=N[C@H](C(=O)N[C@@H](CC(C)C)C(=O)N[C@H](CCC(=O)O)C(=O)N[C@H](C(=O)N[C@H]2CCCCNC(=O)[C@H](CC(N)=O)NC(=O)[C@@H](CC(=O)O)NC(=O)[C@H](Cc3cnc[nH]3)NC(=O)[C@@H](Cc3ccccc3)NC(=O)[C@H]([C@@H](C)CC)NC(=O)[C@@H](CCCN)NC2=O)[C@@H](C)CC)CS1 [BACITRACIN] ({Ileψ(thiazoline)Cys}-L[dE]IK[dOrn]I[dF]H[dD]N; lactam 4-C)
MIC [1]: 16 µg/mL
MIC [3]: 16 µg/mL
MIC [2]: > 256 µg/mL
MIC [7]: > 256 µg/mL

N#CC(C#N)=NNc1cccc(Cl)c1 [CARBONYL CYANIDE M-CHLOROPHENYLHYDRAZONE]
MIC [1]: 2 µg/mL

CN(C)C(=O)/N=N/C(=O)N(C)C [DIAMIDE]
inhibition zone (IZ) [16]: 30 mm
inhibition zone (IZ) [17]: 0 mm
Activity [18]: 35%
Activity [19]: inactive

CC[C@@H](CO)NCCN[C@@H](CC)CO [ETHAMBUTOL]
MIC [1]: 2 µg/mL

Oc1cc(Cl)ccc1Oc1ccc(Cl)cc1Cl [TRICLOSAN]
MIC [9]: 8 µg/mL (≈ 27.6 µM)

CC(C)/N=c1\cc2n(-c3ccc(Cl)cc3)c3ccccc3nc-2cc1Nc1ccc(Cl)cc1 [CLOFAZIMINE]
MIC [9]: 0.025 µg/mL (≈ 0.0528 µM)
MIC [15]: 0.1 µg/mL (≈ 0.211 µM)
Activity [20]: 15%
Activity [21]: inactive

OC(CS)C(O)CS (racemic) [DL-DITHIOTHREITOL]
inhibition zone (IZ) [16]: 30 mm
inhibition zone (IZ) [17]: 0 mm
